What was measured:
[1] = test system: human beta and alpha cells in islet grafts; experiment: Total beta- and alpha-cell counts in human islet grafts; type: in vivo; details: Donor 5 study
Method in brief: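 After twice-daily sc dosing, the graft-bearing kidney was removed. For the Donor 5 study, grafts were recovered on day 21. Whole-section images were taken from the outer graft edge with a motorized-stage fluorescence microscope and stitched, and total insulin+ and glucagon+ cells were counted.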

patients with T2D = details: cited from earlier work
[2] = test system: INS-1 rat pancreatic beta-cell line; details: in vitro; cited from earlier work
[3] = test system: human beta cells in islet grafts; experiment: TUNEL assay of human beta-cell apoptosis in recovered islet grafts; type: in vivo
Method in brief: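 Recovered human islet grafts were taken on days 29, 32 and 21 for the Donor 3, 4 and 5 studies, at the end of twice-daily sc dosing. Sections were co-stained for insulin and TUNEL-labelled following the kit instructions. Cells were visualized by fluorescence microscopy and counted, and results expressed as percent TUNEL-positive beta cells.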

[4] = test system: diabetic NSG RIP-DTR mice engrafted with human islets; type: in vivo, mouse; details: Donor 5 study; low dose 50 µg/kg sc twice daily
[5] = test system: diabetic NSG RIP-DTR mice engrafted with human islets; experiment: Body weight of human islet-engrafted mice; type: in vivo, mouse; details: 50, 150, 500 µg/kg sc twice daily
Method in brief: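 Male NSG RIP-DTR mice, 8–12 weeks old, made diabetic by diphtheria toxin ablation of mouse beta cells and engrafted with a marginal mass of human islets from a single donor. Randomized into four groups: vehicle or test compound at 50, 150 or 500 µg/kg/injection, given sc twice daily until removal of the graft-bearing kidney at ~4 weeks post-transplant. Body weights followed over the study.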

[6] = test system: diabetic NSG RIP-DTR mice engrafted with human islets; experiment: Glucose tolerance test; type: in vivo, mouse; details: for GTT vs controls: Donor 3 study
Method in brief: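 Human islet-engrafted diabetic NSG RIP-DTR mice on twice-daily sc vehicle or test compound were fasted 5–6 hours. Glucose (2.0 g/kg body weight) was injected ip, and blood glucose was measured afterwards.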

[7] = test system: human islets engrafted in NSG RIP-DTR mice; experiment: Plasma human insulin; type: in vivo, mouse; details: 2 weeks post-transplant
[8] = high dose 500 µg/kg sc twice daily
[9] = low dose 50 µg/kg sc twice daily, n=3 or 4
[10] = medium dose 150 µg/kg sc twice daily

Substance: lixisenatide
- numbers of alpha cells in islet graft relative to control group [1, 8]: approximately threefold higher
- numbers of beta cells in islet graft relative to control group [1, 8]: approximately threefold higher
- alpha-cell counts in islet graft relative to control group [1, 9]: approximately twofold higher
- beta-cell counts in islet graft relative to control group [1, 9]: approximately twofold higher
- numbers of alpha cells in islet graft relative to control group [1, 10]: approximately threefold higher
- numbers of beta cells in islet graft relative to control group [1, 10]: approximately threefold higher
- reduction in postprandial plasma glucose vs placebo (patients with T2D; T2D patients insufficiently controlled on metformin): significantly greater reduction in postprandial plasma glucose
- glycemic control (postprandial and fasting glucose levels) (patients with T2D; patients with T2D, once-daily administration): improved glycemic control by decreasing both postprandial and fasting glucose levels
- lipid- and cytokine-induced apoptosis [2]: protect against lipid- and cytokine-induced apoptosis
- average percent beta-cell apoptosis at the end of each study ([3]; TUNEL-positive beta cells, control and lixisenatide groups, Donors 3, 4, 5): < 1%
- beta-cell apoptosis (TUNEL) vs control ([3]; grafts recovered days 29, 32, 21 (Donors 3, 4, 5), all dose groups): no significant differences in beta-cell apoptosis
- blood glucose [4]: ~ 400 mg/dL
- body weight change between transplant and nephrectomy ([5]; Donor 1 study): all mice lost significant weight between the time of transplant and nephrectomy, except the medium-dose group
- body weight change between transplant and nephrectomy ([5]; Donor 3 and 4 studies): no significant change in body weight
- GTT vs controls ([6]; high dose 500 µg/kg (P<0.05)): significant differences from controls
- GTT vs controls ([6]; medium dose 150 µg/kg (P<0.01)): significant differences from controls
- GTT vs control group ([6]; Donor 4 study, low dose 50 µg/kg (P<0.05)): significant differences from the control group
- stimulation index (ratio of stimulated to fasting human insulin) vs control ([7]; high dose 500 µg/kg, Donor 3 and 4 studies): significantly increased compared to controls
- stimulation index (ratio of stimulated to fasting human insulin) vs control ([7]; medium dose 150 µg/kg, Donor 1, 3 and 4 studies): significantly increased compared to controls

— PMC4548726 (Diabetes, Metabolic Syndrome and Obesity: Targets and …, 2015)
